The record followed here is ChEMBL document CHEMBL4622973, “Discovery of Potent Small-Molecule SIRT6 Activators: Structure-Activity Relationship and Anti-Pancreatic Ductal Adenocarcinoma Activity” (J Med Chem, 2020).

SMILES strings stand for the structures. Activity calls are given as the source filed them.

Data set [1] in a line: Tmax in Sprague-Dawley rat at 10 mg/kg, po after 0.083 to 24 hrs by LC-MS/MS analysis. Type of data set: ADME, organism-based. Particulars: in vivo. A digest of the protocol: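 Male Sprague-Dawley rats, 6–8 weeks old, received a single dose of 10 mg/kg p.o. or 2 mg/kg i.v. The vehicle was 5% DMSO, 10% Solutol and 85% saline at pH 7. Blood was taken by cardiac puncture at 0.083–24 h (p.o.) or 0.25–24 h (i.v.), and plasma was measured by LC-MS/MS. Values are mean ± SD, n = 3.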

The next data set concerns MIA PaCa-2. The data set can be described thus: Inhibition of colony formation in human MIAPaCa2 cells incubated for 9 to 18 days by crystal violet staining based assay. It counts as functional, cell-based. A digest of the protocol:
(§1)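 Cells are seeded per well at the line-specific density: BXPC-3 750, PANC-1 500, AsPC-1 2200, MIAPaCa-2 500. Compound at several concentrations is added after 24 h. Incubation runs 9–18 days (BXPC-3 18 days, PANC-1 14 days). Cells are then fixed with 4% paraformaldehyde and stained with crystal violet, and colonies of more than 50 cells are counted.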

The target of data set [2] is T1, NAD-dependent protein deacylase sirtuin-6 (Homo sapiens, UniProt Q8N6T7). Nature of the data set: Binding affinity to SIRT6 in human PANC1 cells assessed as protection of SIRT6 protein from temperature-dependent degradation at 25 uM incubated for 72 hrs by CETSA. It counts as cell-based. Particulars: PANC-1. The essentials:
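Cells treated with compound (25 μM) or DMSO for 72 h, washed, resuspended in PBS with protease inhibitor cocktail, split into aliquots heated 3 min at a temperature gradient. Lysed by three freeze–thaw cycles, centrifuged at 4 °C for 15 min; soluble SIRT6 in supernatant detected by western blot. Triplicate.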

A further data set deals with NCI-H1975. Nature of the data set: Antiproliferative activity against human NCI-H1975 cells assessed as reduction in cell viability incubated for 72 hrs by MTT assay. Type of data set: functional, cell-based. On the technique in general: Tetrazolium dyes change colour on reduction, which living cells bring about.
For another data set, the system named is BXPC-3. Nature of the data set: Antiproliferative activity against human BxPC3 cells at 3.3 to 10 uM incubated for 24 hrs by EdU incorporation assay. It counts as functional, cell-based. The essentials: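 Cells seeded per well at 8000 (BXPC-3) or 4600 (PANC-1), then treated with a concentration series for 24 h. EdU incorporation detected with an EdU-Apollo kit, with Hoechst counterstain. EdU-positive cells counted by high-content imaging across 10 fields.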

In the next data set the test system is Bel-7402. The data set can be described thus: Antiproliferative activity against human Bel7402 cells assessed as reduction in cell viability incubated for 72 hrs by MTT assay. It counts as functional, cell-based.
For data set [3], the target named is T1, NAD-dependent protein deacylase sirtuin-6. Nature of the data set: In-vivo activation of SIRT6 in BALB/c nude mouse xenografted with human PANC1 cells assessed as reduction in H3K9Ac expression at 150 mg/kg/day, po for 30 days by IHC analysis. The note with it: PANC-1. Type of data set: functional, organism-based. A digest of the protocol:
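Female BALB/c nude mice (6–8 weeks) bearing subcutaneous PANC-1 xenografts (5×10⁶–1×10⁷ cells, right flank), randomised at 130–150 mm³ tumours; oral dosing daily for 30 days versus vehicle (n=6). Tumour tissue stained by immunohistochemistry.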

Data set [4] has as its target Protein deacetylase HDAC6 (Homo sapiens, UniProt Q9UBN7). Nature of the data set: Inhibition of HDAC6 (unknown origin) by FDL assay. A digest of the protocol:
(§2)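 Selectivity testing by FDL assay at concentrations up to 200 µM. SIRT1-2 assays run by an outside contract provider. Values reported as IC50.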

Data set [5] has as its target T1, NAD-dependent protein deacylase sirtuin-6. The data set can be described thus: Binding affinity to N-terminal his-tagged human SIRT6 expressed in Escherichia coli M15 [pREP4] by SPR assay.
For data set [6] the target is unchanged. Nature of the data set: […] in human BxPC3 cells assessed as reduction in H3K9ac levels incubated for 72 hrs by Western blot analysis. It counts as cell-based. The note with it: BXPC-3. A digest of the protocol: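 Cells incubated 72 h with various compound concentrations; whole-cell RIPA lysates with protease inhibitors, BCA-normalised, separated on 12% SDS-PAGE, transferred to PVDF, blocked in 5% milk or BSA. Probed 10 h at 4 °C with antibodies to SIRT6, acetyl-H3K9/K18/K56, total H3, Lin28b, Myc, IGF2BP3, β-actin; HRP secondary, chemiluminescent detection.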

Another data set concerns the target Histone deacetylase 11 (Homo sapiens, UniProt Q96DB2). Nature of the data set: Inhibition of HDAC11 (unknown origin) by FDL assay. The essentials:
as §2

In data set [7] the test system is PANC-1. Nature of the data set: Antitumor activity against human PANC1 cells xenografted in BALB/c nude mouse assessed as slowing of tumor growth at 100 to 150 mg/kg/day, po for 30 days. Type of data set: functional, organism-based. A digest of the protocol: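 Female BALB/c nude mice, 6-8 weeks old, injected subcutaneously in the right flank with 5×10^6–1×10^7 PANC-1 cells. At 130-150 mm³, mice randomized into 4 groups (n = 6) and dosed orally once daily for 30 days against vehicle. Tumor volume followed over time. Inhibition rate assessed against control.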
For orientation: A xenograft is tissue or cells of one species grown in another, often human tumour cells in immunodeficient mice.

The target in the next data set is Histone deacetylase 7 (Homo sapiens, UniProt Q8WUI4). Nature of the data set: Inhibition of HDAC7 (unknown origin) by FDL assay. The essentials:
as §2

The nature of data set [8]: Half life in Sprague-Dawley rat at 10 mg/kg, po after 0.083 to 24 hrs by LC-MS/MS analysis. Particulars: in vivo. It counts as ADME, organism-based. The essentials:
(§3)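 Male Sprague-Dawley rats, 6-8 weeks old. Dosing solution of 10 (PO) or 2 (IV) mg/mL in 5% DMSO, 10% Solutol and 85% saline, pH 7. Blood taken by cardiac puncture at 0.083–24 h (PO) or 0.25–24 h (IV). Plasma levels measured by LC-MS/MS. Values are mean ± SD, n = 3.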

Data set [9] addresses T1, NAD-dependent protein deacylase sirtuin-6. Nature of the data set: Activation of N-terminal his-tagged human SIRT6 expressed in Escherichia coli M15 [pREP4] assessed as increase in deacetylation activity incubated for 2 hrs using Ac-RYQK(Ac)-AMC substrate by FDL assay relative to control.
The target in data set [10] is NAD-dependent protein deacetylase sirtuin-3, mitochondrial (Homo sapiens, UniProt Q9NTG7). The data set can be described thus: Inhibition of SIRT3 (unknown origin) by FDL assay. The essentials: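 SIRT3 and SIRT5 tested by an outsourced FDL fluorogenic deacetylase assay, each from a different contract provider. The IC50 was determined for each enzyme, with concentrations going up to 200 μM.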

The species named for a further data set is Homo sapiens. The data set can be described thus: Antiproliferative activity against human OCUT-2C cells assessed as reduction in cell viability incubated for 72 hrs by MTT assay. Type of data set: functional, cell-based.
In the next data set the test system is ASPC1. Nature of the data set: Inhibition of colony formation in human AsPC1 cells incubated for 9 to 18 days by crystal violet staining based assay. It counts as functional, cell-based. The essentials: as §1
Data set [11] is described as follows: Cmax in Sprague-Dawley rat at 2 mg/kg, iv after 0.25 to 24 hrs by LC-MS/MS analysis. The note with it: in vivo. It counts as ADME, organism-based. On the set-up: dose 2 mg/kg, route intravenous. A digest of the protocol:
as §3

For data set [12], the system named is PANC-1. Nature of the data set: Induction of cell cycle arrest in human PANC1 cells assessed as increase in accumulation at G2 phase incubated for 48 hrs by propidium iodide staining based flow cytometry. Type of data set: functional. The essentials:
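PANC-1 and BXPC-3 cells in 6-well plates treated with a concentration series for 48 h. Stained with 50 µg/mL propidium iodide for 30 min in the dark. DNA content analysed by flow cytometry for cell-cycle phase distribution.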
A general note: Flow cytometry measures light scatter and fluorescence of single cells or particles in a stream.

A short description of data set [13]: Half life in Sprague-Dawley rat at 2 mg/kg, iv after 0.25 to 24 hrs by LC-MS/MS analysis. Type of data set: ADME, organism-based. Particulars: in vivo. A digest of the protocol: as §3
Another data set has as its target Histone deacetylase 8 (Homo sapiens, UniProt Q9BY41). The data set can be described thus: Inhibition of HDAC8 (unknown origin) by FDL assay. The essentials:
as §2

T1 sequence (Q8N6T7 whole entry): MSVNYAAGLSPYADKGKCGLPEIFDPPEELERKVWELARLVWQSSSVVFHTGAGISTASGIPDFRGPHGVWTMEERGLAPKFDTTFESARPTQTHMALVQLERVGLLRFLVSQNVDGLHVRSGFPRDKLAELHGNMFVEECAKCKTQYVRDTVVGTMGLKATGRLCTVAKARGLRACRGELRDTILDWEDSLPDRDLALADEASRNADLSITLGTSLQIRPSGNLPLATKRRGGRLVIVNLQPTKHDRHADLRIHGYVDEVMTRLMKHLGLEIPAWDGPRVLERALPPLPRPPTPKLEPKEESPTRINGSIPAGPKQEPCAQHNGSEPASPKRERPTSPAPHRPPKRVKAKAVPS
Histone deacetylase 11, sequence (Q96DB2 whole entry): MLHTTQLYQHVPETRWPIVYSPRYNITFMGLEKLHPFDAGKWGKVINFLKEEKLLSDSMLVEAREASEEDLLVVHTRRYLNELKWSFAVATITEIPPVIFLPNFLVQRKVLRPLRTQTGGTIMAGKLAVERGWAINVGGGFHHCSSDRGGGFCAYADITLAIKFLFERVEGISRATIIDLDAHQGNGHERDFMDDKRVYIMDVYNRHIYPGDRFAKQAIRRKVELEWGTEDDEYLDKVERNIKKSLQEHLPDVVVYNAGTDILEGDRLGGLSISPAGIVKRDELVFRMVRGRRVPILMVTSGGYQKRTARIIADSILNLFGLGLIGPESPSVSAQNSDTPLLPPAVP
Histone deacetylase 8, sequence (Q9BY41 whole entry): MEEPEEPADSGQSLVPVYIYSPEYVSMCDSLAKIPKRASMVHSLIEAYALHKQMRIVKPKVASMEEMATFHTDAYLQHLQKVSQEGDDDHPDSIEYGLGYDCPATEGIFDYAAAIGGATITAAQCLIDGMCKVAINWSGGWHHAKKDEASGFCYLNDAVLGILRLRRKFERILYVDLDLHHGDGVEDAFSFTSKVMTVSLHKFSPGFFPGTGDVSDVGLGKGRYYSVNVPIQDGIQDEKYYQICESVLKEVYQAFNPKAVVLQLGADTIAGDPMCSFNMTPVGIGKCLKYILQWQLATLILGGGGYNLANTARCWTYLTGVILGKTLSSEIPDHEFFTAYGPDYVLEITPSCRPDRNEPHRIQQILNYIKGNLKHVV
NAD-dependent protein deacetylase sirtuin-3, mitochondrial, sequence (Q9NTG7 whole entry): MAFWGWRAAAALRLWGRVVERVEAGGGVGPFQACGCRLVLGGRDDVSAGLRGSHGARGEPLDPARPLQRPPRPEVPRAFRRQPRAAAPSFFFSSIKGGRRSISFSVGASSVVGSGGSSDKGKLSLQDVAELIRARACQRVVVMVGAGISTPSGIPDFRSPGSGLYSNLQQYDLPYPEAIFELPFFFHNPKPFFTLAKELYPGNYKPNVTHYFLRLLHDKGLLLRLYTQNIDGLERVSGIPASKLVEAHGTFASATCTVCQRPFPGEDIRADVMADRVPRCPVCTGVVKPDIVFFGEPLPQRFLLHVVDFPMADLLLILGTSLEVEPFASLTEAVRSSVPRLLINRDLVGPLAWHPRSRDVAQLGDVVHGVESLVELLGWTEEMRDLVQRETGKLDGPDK
Histone deacetylase 7, sequence (Q8WUI4 whole entry): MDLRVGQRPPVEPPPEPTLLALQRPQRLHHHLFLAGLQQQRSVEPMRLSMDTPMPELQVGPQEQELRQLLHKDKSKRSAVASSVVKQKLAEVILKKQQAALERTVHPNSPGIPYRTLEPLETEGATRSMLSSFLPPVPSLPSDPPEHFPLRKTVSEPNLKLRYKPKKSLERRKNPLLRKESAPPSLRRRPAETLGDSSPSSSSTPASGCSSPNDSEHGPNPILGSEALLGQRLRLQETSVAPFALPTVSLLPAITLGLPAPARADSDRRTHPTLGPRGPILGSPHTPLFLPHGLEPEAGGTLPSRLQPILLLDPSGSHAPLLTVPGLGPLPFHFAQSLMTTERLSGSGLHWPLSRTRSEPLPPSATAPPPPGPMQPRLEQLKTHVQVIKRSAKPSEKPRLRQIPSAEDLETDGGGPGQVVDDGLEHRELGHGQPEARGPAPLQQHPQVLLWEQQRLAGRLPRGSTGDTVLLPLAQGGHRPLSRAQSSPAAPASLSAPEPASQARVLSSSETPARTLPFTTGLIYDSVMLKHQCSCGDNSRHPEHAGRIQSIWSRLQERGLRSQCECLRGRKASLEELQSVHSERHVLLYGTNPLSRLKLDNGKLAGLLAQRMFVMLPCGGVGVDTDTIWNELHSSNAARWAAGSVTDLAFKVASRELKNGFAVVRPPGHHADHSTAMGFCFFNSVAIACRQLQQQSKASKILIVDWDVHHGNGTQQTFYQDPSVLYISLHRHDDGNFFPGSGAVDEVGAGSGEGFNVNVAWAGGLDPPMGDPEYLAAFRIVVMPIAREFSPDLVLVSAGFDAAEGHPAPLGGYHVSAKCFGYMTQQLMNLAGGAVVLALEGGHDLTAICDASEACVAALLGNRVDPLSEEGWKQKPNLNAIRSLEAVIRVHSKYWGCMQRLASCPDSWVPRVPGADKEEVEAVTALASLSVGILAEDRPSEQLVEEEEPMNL
Protein deacetylase HDAC6, sequence (Q9UBN7 whole entry): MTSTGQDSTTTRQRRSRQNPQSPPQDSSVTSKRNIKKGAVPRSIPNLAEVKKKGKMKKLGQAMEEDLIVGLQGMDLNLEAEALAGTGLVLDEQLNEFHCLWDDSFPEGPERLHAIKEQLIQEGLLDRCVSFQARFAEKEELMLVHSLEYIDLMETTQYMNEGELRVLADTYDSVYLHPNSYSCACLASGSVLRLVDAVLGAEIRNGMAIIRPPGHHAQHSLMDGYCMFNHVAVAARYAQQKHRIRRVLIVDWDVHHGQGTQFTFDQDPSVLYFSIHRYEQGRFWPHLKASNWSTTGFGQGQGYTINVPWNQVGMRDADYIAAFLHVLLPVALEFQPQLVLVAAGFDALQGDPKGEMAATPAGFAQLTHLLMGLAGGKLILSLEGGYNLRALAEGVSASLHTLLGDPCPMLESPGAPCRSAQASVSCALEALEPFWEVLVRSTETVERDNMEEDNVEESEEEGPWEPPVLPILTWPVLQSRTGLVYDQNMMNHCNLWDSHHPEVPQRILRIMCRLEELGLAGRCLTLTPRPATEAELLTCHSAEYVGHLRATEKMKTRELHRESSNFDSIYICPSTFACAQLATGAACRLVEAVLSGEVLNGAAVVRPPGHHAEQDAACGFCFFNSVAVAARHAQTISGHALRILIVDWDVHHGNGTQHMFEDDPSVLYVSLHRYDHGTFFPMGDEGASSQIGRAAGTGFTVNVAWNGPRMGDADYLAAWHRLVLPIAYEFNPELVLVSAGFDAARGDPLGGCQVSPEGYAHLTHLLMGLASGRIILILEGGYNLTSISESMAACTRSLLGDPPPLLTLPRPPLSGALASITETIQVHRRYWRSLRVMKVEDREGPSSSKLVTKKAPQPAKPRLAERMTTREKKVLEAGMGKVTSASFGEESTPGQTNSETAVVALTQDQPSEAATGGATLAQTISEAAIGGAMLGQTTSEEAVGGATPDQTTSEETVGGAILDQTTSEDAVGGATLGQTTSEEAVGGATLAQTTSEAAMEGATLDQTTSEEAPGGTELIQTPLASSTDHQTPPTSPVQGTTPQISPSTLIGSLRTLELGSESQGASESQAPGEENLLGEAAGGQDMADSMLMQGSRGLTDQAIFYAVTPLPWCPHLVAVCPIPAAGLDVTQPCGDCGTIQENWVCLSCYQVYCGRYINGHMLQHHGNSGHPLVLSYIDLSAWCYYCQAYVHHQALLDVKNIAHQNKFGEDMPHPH

By Tmax is commonly meant the time from dosing to the highest level. A word on the IC50: it is the concentration needed to halve the response being measured. As usually defined, the Kd is a measure of binding affinity in units of concentration. In general, half-life refers to the time needed for the level to fall by half in the phase considered. Higher therefore signals slow decline. Broadly, the EC50 is the concentration at which the effect is half-maximal. In general, Cmax refers to the maximum level reached in the sampled fluid or tissue. On to `O=C(NC(c1ccccc1)c1ccccc1)c1cc(-c2cc3ccccc3o2)nc2ccccc12`, for which the Tmax in [1] is 2 h. Moreover, the inhibition result (in the data set on MIA PaCa-2; in data set [6]; in the data set with ASPC1) was “Dose-dependent effect” in each case. Moreover, the outcome (in data set [2]; in the data set on NCI-H1975; with BXPC-3; in the data set on Bel-7402; in [3]; in the data set listed under Homo sapiens) was Active. The IC50 (in data set [4]; at Histone deacetylase 11; against Histone deacetylase 7; in data set [10]; at Histone deacetylase 8) was > 200 µM throughout. Besides, the Kd in data set [5] was determined as 5.52 µM. The Activity result with PANC-1 [7] and in the data set with PANC-1 [12] was “Dose-dependent effect” each time. In addition, the half-life in [8] was 7.52 h. For the same compound, the EC1.5 in data set [9] turned out to be 0.58 µM. In addition, the EC50 in data set [9] is 5.35 µM. In data set [11], this compound came in with a Cmax of 5120 ng/mL. Moreover, the t1/2 in data set [13] was 9.06 h.
